These results are taken from ChEMBL document CHEMBL5352422, “Development of l-Dopa-containing diketopiperazines as blood-brain barrier shuttle” (Eur J Med Chem, 2022).

The term half-life denotes the time in which the quantity being followed falls by half.

Data set [1] is described as follows: Stability of the compound in stimulated intestinal fluid at 40 mg/ml pancreatin by measuring half life measured upto 180 mins by HPLC analysis. The data set is classed as ADME. The conditions noted are these: simulated intestinal fluid with pancreatin. In a few lines:
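USP simulated intestinal fluid containing pancreatin, in a 37 °C shaking water bath. Samples at 0, 60, 120 and 180 min were quenched with ice-cold acetonitrile containing 0.5% formic acid, centrifuged at 4 °C for 10 min, filtered and analyzed by HPLC. Means of three experiments ± SD.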

Data set [2] has as its target T1, Nuclear factor erythroid 2-related factor 2 (Rattus norvegicus) (UniProt O54968).
T1 sequence (whole entry): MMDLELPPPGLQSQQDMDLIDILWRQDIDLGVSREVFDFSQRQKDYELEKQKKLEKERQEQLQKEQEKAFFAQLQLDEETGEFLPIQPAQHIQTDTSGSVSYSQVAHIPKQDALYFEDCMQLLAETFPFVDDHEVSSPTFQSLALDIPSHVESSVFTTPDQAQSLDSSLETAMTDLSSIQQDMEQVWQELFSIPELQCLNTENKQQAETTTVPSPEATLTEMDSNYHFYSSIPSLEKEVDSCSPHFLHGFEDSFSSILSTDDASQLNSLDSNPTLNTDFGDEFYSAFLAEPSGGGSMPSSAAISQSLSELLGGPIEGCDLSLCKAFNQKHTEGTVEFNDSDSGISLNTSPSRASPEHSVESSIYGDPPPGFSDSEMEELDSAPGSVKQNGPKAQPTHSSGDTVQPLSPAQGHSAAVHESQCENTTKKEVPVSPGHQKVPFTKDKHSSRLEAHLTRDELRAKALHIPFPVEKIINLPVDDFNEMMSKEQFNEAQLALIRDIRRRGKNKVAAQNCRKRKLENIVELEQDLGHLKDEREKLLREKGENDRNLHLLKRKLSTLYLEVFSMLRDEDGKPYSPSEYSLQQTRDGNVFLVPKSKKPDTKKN
The experiment in a line: Induction of MPP+ induced Nrf2 nuclear translocation in rat PC12 cells at 100 nM incubated for 24 hrs by Western blot analysis. The conditions noted are these: PC-12, filed as activator. The data set is classed as cell-based. The procedure, abridged: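 PC12 cells were incubated 24 h with MPP+ (25 μM) with or without compound (100 nM). Nuclear extracts (30 μg) were run on 10% SDS-PAGE and immunoblotted for Nrf2, with histone H3 as nuclear marker and ECL detection.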
(In general: Immunoblotting shows a protein as a band on a membrane.)

Another data set deals with PC-12. Kind of data set: Upregulation of Gpx expression in MPP+ induced rat PC-12 cells at 100 nM pretreated with compound for 24 hrs followed by MPP+ stimulation and measured after 6 hrs. The data set is classed as functional, cell-based. The conditions noted are these: time 30.0 hrs. The procedure, abridged:
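PC12 cells pretreated 24 h with compound, then exposed to 25 μM MPP+ for 6 h. mRNA quantified by real-time PCR (95 °C 3 min, then 40 cycles of 95 °C 10 s and 62 °C 30 s), samples in triplicate. Values normalized to β-actin, expressed as 2^-ΔΔCt with untreated cells set to 1.0. n = 3.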

Calls of active or inactive are those of the source. No cut-off for these calls is given here.

For `C#CCSC[C@H]1NC(=O)[C@H](Cc2ccc(OC(C)=O)c(OC(C)=O)c2)NC1=O`, the half-life in data set [1] was 2.57 h. The result (in data set [2]; in the data set on PC-12) was Active.
